# Measurements from ChEMBL document CHEMBL4400528, “Discovery and Optimization of Selective and in Vivo Active Inhibitors of the Lysophosphatidylserine Lipase α/β-Hydrolase Domain-Containing 12 (ABHD12)” (J Med Chem, 2019).
# Activity calls are given as the source filed them. No cut-off for these calls is given here.
# Legend:
# [1] = biological target: T1, Lysophosphatidylserine lipase ABHD12 (Mus musculus) (UniProt Q99LR1); assay: Inhibition of JJH350 binding to ABHD12 in mouse brain membrane proteome at 10 uM after 20 mins by CuAAC based fluorescence scanning assay relative to control; format: cell membranes
# T1 sequence (whole entry): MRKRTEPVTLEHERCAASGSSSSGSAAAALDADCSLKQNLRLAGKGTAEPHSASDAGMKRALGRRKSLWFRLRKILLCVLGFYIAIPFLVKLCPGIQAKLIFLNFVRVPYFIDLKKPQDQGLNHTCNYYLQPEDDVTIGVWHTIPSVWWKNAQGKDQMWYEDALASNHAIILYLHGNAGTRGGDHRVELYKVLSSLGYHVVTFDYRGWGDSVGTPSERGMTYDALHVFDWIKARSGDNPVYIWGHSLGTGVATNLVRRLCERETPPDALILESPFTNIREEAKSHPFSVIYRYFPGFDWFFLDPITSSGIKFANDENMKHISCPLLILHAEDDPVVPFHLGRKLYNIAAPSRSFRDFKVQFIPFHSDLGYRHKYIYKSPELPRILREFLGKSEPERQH
# Summary of the method: (§1)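 Brain membrane fraction (1 mg/mL; DPBS homogenate, 16,000 x g pellet) treated with inhibitor for 20 min at room temperature. JJH350 (2 μM) added for 45 min at 37 °C, then CuAAC with rhodamine-PEG3-azide, CuSO4, TBTA and TCEP for 1 h at room temperature. Run on 10% SDS-PAGE and read by in-gel fluorescence. ABHD12 band normalized to control-treated sample (100%); IC50 from log dose-response fit.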
# [2] = biological target: T1, Lysophosphatidylserine lipase ABHD12 (Mus musculus); assay: Inhibition of JJH350 binding to ABHD12 in mouse brain membrane proteome at 2 uM after 20 mins by CuAAC based fluorescence scanning assay relative to control; format: cell membranes; summary of the method: as §1
# [3] = biological target: T2, Lysophosphatidylserine lipase ABHD12 (Mus musculus, UniProt Q99LR1); assay: Inhibition of JJH350 binding to ABHD12 in mouse brain membrane proteome incubated for 20 mins by CuAAC fluorescence dependent gel-based competitive ABPP assay; format: cell membranes; summary of the method: as §1
# T2 sequence (Q99LR1 whole entry): T1 sequence (whole entry)
# [4] = biological target: T2, Lysophosphatidylserine lipase ABHD12; assay: Inhibition of FP-Rh probe binding to ABHD12 in mouse brain membrane proteome incubated for 45 mins by CuAAC fluorescence dependent gel-based competitive ABPP assay; format: cell membranes
# Summary of the method: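 Mouse brain membrane proteome (1 mg/mL) preincubated with inhibitor for 45 min at 37 °C. Labelled with FP-Rh (1 μM) or JJH350 (2 μM) for 45 min at 37 °C. JJH350 samples were clicked to Rh-N3 (25 μM) by CuAAC for 60 min at room temperature. Read by 10% SDS-PAGE and in-gel fluorescence scanning. Band intensity taken relative to control (100%), and IC50 from log(inhibitor) vs normalized response.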
# [5] = biological target: T3, Lysophosphatidylserine lipase ABHD12 (Homo sapiens) (UniProt Q8N2K0); assay: Inhibition of ABHD12 in PMA-differentiated human THP1 cells assessed as increase in TNF-alpha production at 1 uM treated simultaneously with IFN-gamma/LPS for 24 hrs and measured 6 to 24 hrs after stimulation
# T3 sequence (whole entry): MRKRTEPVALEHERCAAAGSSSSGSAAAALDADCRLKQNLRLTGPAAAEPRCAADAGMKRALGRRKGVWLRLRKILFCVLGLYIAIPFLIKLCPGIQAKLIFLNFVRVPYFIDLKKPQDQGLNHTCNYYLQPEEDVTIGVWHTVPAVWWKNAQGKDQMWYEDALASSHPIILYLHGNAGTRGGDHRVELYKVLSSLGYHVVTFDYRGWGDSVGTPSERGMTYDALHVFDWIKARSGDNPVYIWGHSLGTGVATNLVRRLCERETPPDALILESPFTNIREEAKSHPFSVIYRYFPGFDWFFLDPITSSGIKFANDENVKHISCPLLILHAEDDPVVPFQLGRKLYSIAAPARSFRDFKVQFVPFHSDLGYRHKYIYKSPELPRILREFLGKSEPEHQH
# Summary of the method: (§2)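 THP-1 cells grown in RPMI/10% FBS/0.05 mM 2-mercaptoethanol, plated 2.5×10^6 per well. Treated 24 h with 150 ng/mL PMA, washed, rested 24 h. Polarized to M1 with 20 ng/mL IFN-γ plus 10 pg/mL LPS for 24 h. Compound or DMSO (test 0.1–1 μM) present at every step. Media sampled 6 and 24 h after stimulation; cytokines by MSD V-Plex. Mean ± SEM, four biological experiments.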
# [6] = biological target: T3, Lysophosphatidylserine lipase ABHD12 (Homo sapiens); assay: Inhibition of ABHD12 in PMA-differentiated human THP1 cells assessed as increase in CCL4 production at 1 uM treated simultaneously with IFN-gamma/LPS for 24 hrs and measured 6 to 24 hrs after stimulation; summary of the method: as §2
# [7] = biological target: T3, Lysophosphatidylserine lipase ABHD12 (Homo sapiens); assay: Inhibition of ABHD12 in PMA-differentiated human THP1 cells assessed as increase in CCL3 production at 1 uM treated simultaneously with IFN-gamma/LPS for 24 hrs and measured 6 to 24 hrs after stimulation; summary of the method: as §2
# [8] = biological target: T3, Lysophosphatidylserine lipase ABHD12 (Homo sapiens); assay: Inhibition of ABHD12 in PMA-differentiated human THP1 cells assessed as increase in IL-1beta production at 1 uM treated simultaneously with IFN-gamma/LPS for 24 hrs and measured 6 to 24 hrs after stimulation; summary of the method: as §2
# [9] = biological target: T3, Lysophosphatidylserine lipase ABHD12 (Homo sapiens); assay: Inhibition of ABHD12 (unknown origin) expressed in HEK293T cell membranes at 10 uM using 17:1 lyso-PS as substrate preincubated for 20 mins followed by substrate addition measured after 30 mins by LC-MS analysis
# Summary of the method: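 Membranes from HEK293T overexpressing ABHD12 (0.25 mg/mL) in DPBS preincubated with compound for 20 min at room temperature. 17:1 lyso-PS added (100 μM final) and incubated 30 min at 37 °C. Quenched with 2:1 CHCl3/MeOH containing 1 nmol 15:0 FFA internal standard. Organic phase analyzed by LC-MS on C18 with NH4OH-containing gradient.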
structure (smiles),measurement,setting,value
FC(F)(F)c1cnc(N2CCC(NC(=S)Nc3ccccc3)CC2)c(Cl)c1,inhibition,[1],96%
same,inhibition,[2],66%
O=C(Nc1cccnc1)NC1CCN(c2ncc(C(F)(F)F)cc2Cl)CC1,inhibition,[1],29%
same,inhibition,[2],1%
FC(F)(F)Oc1ccc(Oc2ccnc(N3CCCC(NC(=S)Nc4cccnc4)C3)c2Cl)c(Cl)c1 (stereo not given),IC50,[3],90 µM
FC(F)(F)c1cc(Cl)nc(N2CCC(NC(=S)Nc3cccnc3)CC2)c1,IC50,[3],0.54 µM
S=C(Nc1cccnc1)NC1CCN(c2cc(Oc3ccccc3)ccn2)CC1,IC50,[3],1.9 µM
FC(F)(F)Oc1ccc(Oc2ccnc(N3CCC(NC(=S)Nc4cccnc4)CC3)c2)cc1,IC50,[3],0.41 µM
Fc1ccc(Oc2ccnc(N3CCC(NC(=S)Nc4cccnc4)CC3)c2)cc1,IC50,[3],1.4 µM
FC(F)(F)Oc1ccccc1Oc1ccnc(N2CCC(NC(=S)Nc3cccnc3)CC2)c1Cl,IC50,[3],0.096 µM
FC(F)(F)Oc1ccc(Oc2ccnc(N3CCC(NC(=S)Nc4cccnc4)CC3)c2C(F)(F)F)cc1,IC50,[3],2.8 µM
COc1ccc(N2CCN(C(=O)ON3C(=O)C4CN(Cc5ccc(Oc6ccccc6)cc5)CCN4C3=O)CC2)cc1 (stereo not given),IC50,[4],> 10 µM
FC(F)(F)Oc1ccc(Oc2ccnc(N3CCC[C@H](NC(=S)Nc4cccnc4)C3)c2Cl)c(Cl)c1,inhibition,[5],inactive
same,inhibition,[6],inactive
same,inhibition,[7],inactive
same,inhibition,[8],inactive
same,IC50,[3],> 100 µM
FC(F)(F)c1cc(N2CCC(NC(=S)Nc3cccnc3)CC2)ncc1Cl,IC50,[3],1.4 µM
CN(C(=S)Nc1cccnc1)C1CCN(c2ncc(C(F)(F)F)cc2Cl)CC1,inhibition,[1],61%
same,inhibition,[2],31%
S=C(Nc1cccnc1)NC1CCN(c2cc(Cl)ccn2)CC1,IC50,[3],2.1 µM
COc1ccnc(N2CCC(NC(=S)Nc3cccnc3)CC2)c1,IC50,[3],> 5 µM
FC(F)(F)c1cnc(NCCCCCNC(=S)Nc2cccnc2)c(Cl)c1,inhibition,[1],90%
same,inhibition,[2],54%
S=C(Nc1cccnc1)NC1CCN(c2cc(OC3CCCCC3)ccn2)CC1,IC50,[3],3.4 µM
FC(F)(F)Oc1cccc(Oc2ccnc(N3CCC(NC(=S)Nc4cccnc4)CC3)c2Cl)c1,IC50,[3],0.089 µM
FC(F)(F)c1cnc(N2C3CCC2CC(NC(=S)Nc2cccnc2)C3)c(Cl)c1 (stereo not given),inhibition,[1],63%
same,inhibition,[2],19%
FC(F)(F)c1cnc(NCCCNC(=S)Nc2cccnc2)c(Cl)c1,inhibition,[1],0%
same,inhibition,[2],0%
FC(F)(F)c1cccnc1N1CCC(NC(=S)Nc2cccnc2)CC1,IC50,[3],> 5 µM
Cc1cnc(N2CCN(NC(=S)Nc3cccnc3)CC2)c(Cl)c1,inhibition,[9],inactive
same,IC50,[3],> 50 µM
FC(F)(F)c1cnc(NCCCCNC(=S)Nc2cccnc2)c(Cl)c1,inhibition,[1],35%
same,inhibition,[2],12%
